# SIAE primary – human SIAE inhibitors, primary screen, biochemical, fluorescence polarization, FP-Rh probe, 1536-well HTS; 0.69% of 370,000 active; AID 1053197, 2014; inhibition, % at 9.66 µM; SIAE FP-Rh probe binding;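 active = inhibition above a cutoff: mean of compounds within the control limits plus 3 SD of those, cut at about 17% in these data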;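 also: 0% = plate median of compound wells and 100% = probe without SIAE protein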
# PRMT1 FP inh – PRMT1 methyltransferase inhibitors, primary screen, biochemical, fluorescence polarization; Protein arginine N-methyltransferase 1 (Homo sapiens), Q99873; recombinant PRMT1, activity-based probe fluorescence polarization; inhibition, % at 2.79 µM; 1.3% of 370,000 active; AID 652257, 2013;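 active = inhibition above about 21% made by adding two undisclosed values, limit read from the data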
# TCR-CD3 inh – inhibitors of human TCR-CD3 interaction, primary screen, biochemical, fluorescence, TAMRA-labeled TCR probe; 0.37% of 360,000 active; T-cell receptor (TCR); inhibition, % at 9.4 µM;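 also: recombinant mutant TCR 2C K166C tagged with TAMRA read by polarization; 0% = receptor in buffer alone and 100% = receptor with positive control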
# mABHD4 FP – ABHD4 inhibitors, primary screen, biochemical, fluorescence polarization, mouse; AID 720543, 2013; inhibition, % at 8.92 µM; 0.54% of 370,000 active; purified mABHD4, FP-Rh probe fluorescence polarization;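 active = inhibition exceeding the mean over every tested compound plus 3 SD, cut at about 30% in these data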;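 also: 0% = plate median of compound wells and 100% = S159A mutant with DMSO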
# Target sequence (Q8VD66 whole entry, looked up): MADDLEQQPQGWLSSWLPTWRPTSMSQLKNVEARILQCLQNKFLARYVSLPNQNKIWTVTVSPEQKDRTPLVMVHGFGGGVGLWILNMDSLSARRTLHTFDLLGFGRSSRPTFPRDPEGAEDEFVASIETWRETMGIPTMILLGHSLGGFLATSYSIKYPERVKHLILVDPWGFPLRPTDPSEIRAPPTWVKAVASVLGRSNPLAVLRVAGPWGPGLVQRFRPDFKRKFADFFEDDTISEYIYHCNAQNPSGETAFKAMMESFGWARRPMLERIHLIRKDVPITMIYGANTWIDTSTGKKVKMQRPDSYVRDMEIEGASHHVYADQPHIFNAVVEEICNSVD
#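 Assay system: Wild-type mouse ABHD4 protein | Medium: HEPES pH 7.0 buffer, 150 mM NaCl, 0.01% Pluronic F-127 | Incubation: Enzyme–compound pre-incubation 45 min, then probe 60 min, both 25 °C | Technique: Fluorescence polarization with parallel and perpendicular emission, 525/598 nm | Evaluation: % inhibition of FP-Rh probe binding versus controls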
# HTRA1 inhibitor – HTRA1 serine protease inhibitors, primary screen, biochemical, fluorescence polarization, HTS | Q92743 | recombinant HTRA1, FP-rhodamine activity-based probe | inhibition, % at 5.96 µM | 0.5% of 340,000 active; in the data active = inhibition above about 36%;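 also: 0% = enzyme with DMSO and 100% = wells lacking enzyme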
# BSA TAMRA ctr – compounds interfering with TAMRA-BSA probe, counter-screen for TCR-CD3 interaction inhibitor project, biochemical, fluorescence, TAMRA-labeled BSA; 10% of 1,200 active; shares compounds with TCR-CD3 inh; TAMRA-labeled BSA probe fluorescence counterscreen; inhibition, % at 9.4 µM; AID 652035, 2013; in the data active = inhibition above about 23%;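 also: 0% = buffer low control and 100% = reference high control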
# TCR-CD3 inh conf – TCR-CD3 interaction inhibitors, retest, confirmation, biochemical, fluorescence, TAMRA-labeled TCR probe | AID 652036, 2013 | shares compounds with TCR-CD3 inh | TAMRA-labeled TCR probe fluorescence binding assay | inhibition, % at 9.4 µM | 48% of 1,200 active
# The depositor's hits bear a star; / = no result given. A selection: hits, their analogues and other compounds. The true share with any hit is near 2.5%. Rule as the data show it, unless noted: active = inhibition above about 19%; inactive = the rest.
SMILES,SIAE primary,PRMT1 FP inh,TCR-CD3 inh,mABHD4 FP,HTRA1 inhibitor,BSA TAMRA ctr,TCR-CD3 inh conf
COc1ccc(S[C@]2(C(=O)NC(C)C)CC(=O)N[C@@H]2c2ccc(OC)cc2)cc1,-3,5,/,-6,/,/,/
S=c1[nH]nc(-c2n[nH]c3c2CCC3)n1/N=C/C=C/c1ccco1,1,5,27*,14,/,9,11
Cc1nc(C)n(CCNS(=O)(=O)c2ccc(C)c(C)c2)n1,-7,-6,-1,-8,-1,/,/
O=C(Nc1ccccc1N1CCCC1)C1CCCO1 (stereo not given),0,6,1,0,4,/,/
O=C(NNC(=O)c1ccccc1O)c1cc2ccccc2o1,0,0,33*,16,6,-9,22*
COc1ncccc1-c1cnc2cccnn12,3,0,-6,4,/,/,/
c1ccc(Cn2c(SCC3CCC3)nnc2-c2cccnc2)cc1,1,1,/,3,/,/,/
COc1ccc(S(=O)(=O)N2CCN(CC(=O)c3ccc(O)c(O)c3)CC2)cc1,11,14,25*,15,19,-4,18
Cc1ccc2c(c1)N(Cc1ccncc1)C(=O)C(C)O2 (stereo not given),2,2,2,3,0,/,/
CN(C)c1nc(F)c(F)c(S(=O)(=O)c2ccccc2)c1F,-7,1,-6,1,-8,/,/
CCN1CCCCC(NC(=O)c2ccc(C)cc2)C1=O (stereo not given),-7,-10,/,-10,/,/,/
CCn1c2ccccc2c2cc(NC(=O)c3cc4c(C)nn(-c5ccccc5)c4s3)ccc21,5,1,/,1,/,/,/
COc1ccc(-c2cnnn2-c2ccc(NC(=O)c3ccc(S(=O)(=O)N4CCCCC4)cc3)cc2)cc1,-82,3,24*,-60,-64,29*,39*
O=C(NNC(=S)NC(=O)c1cccnc1)c1ccc(F)cc1,2,9,23*,4,5,-2,28*
CCn1c(=O)c(C(=O)Nc2ncccc2O)c(O)c2ccccc21,0,1,34*,-1,2,-2,15
CC(C)(C)OC(=O)C[C@H]1C/C=C\C[C@@H](CC(=O)N(CCO)Cc2ccccc2)C(=O)NC[C@@H](c2ccccc2)OC1=O,6,-3,-3,0,-9,/,/
O=C(c1ccc2ncsc2c1)N1CCCC(C(F)(F)F)C1 (stereo not given),2,19,-9,-14,2,/,/
COCCOC(=O)C1=C(C)NC(=O)NC1c1cn(-c2ccccc2)nc1-c1cccs1 (stereo not given),-1,-5,0,-4,-4,/,/
CCOc1ccccc1NC(=O)CN1CCc2ccccc2C1,1,1,6,3,-14,/,/
O=C(Nc1ccc(Cl)c(Cl)c1)Oc1ccc(NC(=O)c2ccco2)cc1,-132,-2,40*,-57,-30,4,15
O=[N+]([O-])c1ccc(N/N=C/c2c[nH]c3ccccc23)cc1,8,15,-17,10,31,/,/
Nc1ccc2nc(-c3cccc(-c4nc5ccc(N)cc5[nH]4)n3)[nH]c2c1,-3,2,24*,13,5,-50,47*
COC(=O)Cc1ccc(NC(=S)N2CCCC(CO)C2)cc1 (stereo not given),3,2,-3,-4,-6,/,/
Cc1ccccc1OCc1nc(-c2ccc(NC(=O)c3cccs3)cc2)no1,-6,-4,28*,-18,-34,-8,-7
CC(C)C(=O)Nc1ccc(C(=O)NNC(=S)NC(=O)c2ccco2)cc1,-1,6,33*,-1,4,-1,36*
SMILES,SIAE primary,PRMT1 FP inh,TCR-CD3 inh,mABHD4 FP,HTRA1 inhibitor,BSA TAMRA ctr,TCR-CD3 inh conf
Cc1ccc(-c2nn(Cc3ccccc3)cc2/C=C/C(=O)O)cc1C,0,0,7,-8,-8,/,/
CCCn1nc(C(=O)Nc2ccc3c(c2)OCCO3)c2ccccc2c1=O,-3,3,2,4,-7,/,/
Cc1[nH]c(C)c(S(=O)(=O)NCc2ccc(Cl)cc2)c1C(=O)N1CCCC1,8,-1,7,-2,2,/,/
COc1ccccc1NS(=O)(=O)c1cccc(C(=O)N/N=C/c2cn(-c3ccccc3)nc2-c2ccccc2)c1,-97,-5,45*,-91,-27,22,44*
COC(=O)CCC(=O)N1CCCC(N2CCN(c3cccc(C(F)(F)F)c3)CC2)C1 (stereo not given),2,-2,2,5,5,/,/
O=S(=O)(c1ccc(NC(=S)NCCC(c2ccccc2)c2ccccc2)cc1)N1CCOCC1,-230,0,33*,-101,-73,14,18
C/C(Cn1cnc([N+](=O)[O-])n1)=N\NC(=O)c1ccc(O)cc1O,3,-3,19*,1,4,-3,3
NC(=O)[C@H]1CC2(CC(c3cccc(NC(=O)CC(c4ccccc4)c4ccccc4)c3)=NO2)CN1C(=O)CC(c1ccccc1)c1ccccc1 (stereo not given in full),-70,1,22*,-81,-110,8,17
C[C@@H]1Cn2cnc(C(=O)N3CCN(C(=O)OC(C)(C)C)CC3)c2C(=O)N1,3,0,20*,1,/,3,2
CCOc1ccc(N(CC(=O)N/N=C/c2ccc(OC(C)C)cc2)S(C)(=O)=O)cc1,4,-3,1,-4,-10,/,/
COc1ccc(N(CC(=O)Nc2ccc(F)c(F)c2)S(=O)(=O)c2c(C)n[nH]c2C)cc1,-8,0,28*,0,-13,0,3
O=C(C(=O)N1CCC(c2ccccc2)CC1)c1ccc(F)c(F)c1,-1,4,24*,-12,/,3,0
O=S(=O)(Cc1ccc(Cl)cc1)NCc1ccc2c(c1)OCO2,5,1,-2,1,-6,/,/
Cc1ccc(NC(=O)CN(C)C(=O)c2cccc(-n3cccc3)c2)cc1,-2,-4,22*,0,-18,-9,15
COc1ccccc1N(C)S(=O)(=O)c1ccc(C(=O)NNC(=O)c2ccccc2O)cc1,5,-3,23*,3,14,-1,24*
COc1ccc(CCNC(=O)c2ccc(CN3CCC(Cc4ccccc4)CC3)cc2)cc1,-9,0,-3,-5,4,/,/

# Compound activity: PubChem, The Scripps Research Institute Molecular Screening Center
